Experimental data from PubChem BioAssay.
Activity calls are given as the source filed them.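 How the source made its calls, unless noted: active means GFP response above 150% of the DMSO level; inconclusive means fewer than 70 events counted for a yeast strain; inactive means the rest.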

How the values were obtained:
[1] = RPL19A-GFP modulators, yeast TOR pathway, confirmation, cell-based, S. cerevisiae, flow cytometry, cherry picks, mother/daughter gates (AID 2270;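 active means GFP response below 50% of the DMSO control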); conditions: S. cerevisiae RPL19A-GFP strain, 3 h, at 10 µM, stronger effect = lower value, 100 = same GFP as DMSO wells
[2] = LAP4-GFP expression modulators in yeast, confirmation, cell-based, cherry picks, flow cytometry, mother/daughter gates (AID 2271;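 active means GFP response above 150% of the DMSO control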;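 further: ratio of sample to DMSO plate mean so 100% equals DMSO level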); conditions: S. cerevisiae LAP4-GFP strain, 3 h, at 10 µM, stronger effect = higher value, 100 means same as DMSO control
Outline: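 System – GFP-fusion yeast strain · Amount – 0.2 OD600 cells · Buffer or medium – SC growth medium · Dosing – single test-compound dose, 10 µM final · Schedule – 3 h treatment at 30 °C with rotation · Detection – GFP by flow cytometry · Read-out – per-gate (all, mother, daughter) GFP response vs DMSO · Benchmarks – positive rapamycin (400 ng/mL), negative DMSO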

[3] = modulators of MEP2-GFP levels in yeast, confirmation, S. cerevisiae, flow cytometry GFP, cherry picks (AID 2272;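 active means GFP response above 150% of the DMSO control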;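 further: ratio of well signal to plate DMSO mean so 100% equals DMSO level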); conditions: S. cerevisiae MEP2-GFP strain, 3 h, at 10 µM, stronger effect = higher value
[4] = AGP1-GFP expression modulators, hit retest, confirmation, cell-based, flow cytometry, S. cerevisiae, cherry picks (AID 2273);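 further: median GFP channel fluorescence over the whole cell population gate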; conditions: S. cerevisiae AGP1-GFP strain, 3 h, at 10 µM
[5] = modulators of CIT2-GFP expression in yeast, confirmation, S. cerevisiae, GFP fusion, cherry picks, mother/daughter gates (AID 2274); conditions: S. cerevisiae CIT2-GFP strain, flow cytometry, 3 h, at 10 µM, stronger effect = higher value
[6] = measured here: daughter cell gate
[7] = measured here: mother cell gate
[8] = measured here: daughter cell gate response
[9] = measured here: mother cell gate response

Row | Structure (SMILES) | GFP response vs DMSO [1] | GFP response vs DMSO [1, 6] [%] | GFP response vs DMSO [1, 7] [%] | GFP response relative to DMSO [2] | GFP response relative to DMSO [2, 8] [%] | GFP response relative to DMSO [2, 9] [%] | GFP response vs DMSO [3] | GFP response, % of DMSO [4] | GFP response, % of DMSO [5] | GFP response, % of DMSO [5, 6] [%] | GFP response, % of DMSO [5, 7] [%]
1 | CCOc1ccccc1/C=C/C(=O)c1ccc(Cl)cc1 | 98.2% (inactive) | 97.1 | 98.5 | 99.2% (inactive) | 99.2 | 97.2 | 98.3% (inactive) | 102% (inactive) | 103% (inactive) | 103 | 102
2 | COc1ccc(-c2nnc(NC(=O)c3ccc(S(=O)(=O)N4COCC4(C)C)cc3)o2)cc1 | 96.5% (inactive) | 98.1 | 94 | 95.3% (inactive) | 92.9 | 97.4 | 103% (inactive) | 103% (inactive) | 98.6% (inactive) | 99.3 | 98.2
3 | CCCN(c1ccccc1F)S(=O)(=O)c1cc(-c2cc(C)no2)ccc1OC | 95.6% (inactive) | 95.6 | 96.1 | 97.9% (inactive) | 96 | 98.3 | 102% (inactive) | 95.6% (inactive) | 95.5% (inactive) | 95.4 | 95
4 | COC(=O)c1sc(-c2ccc(C(C)(C)C)cc2)cc1NC(=O)CCC(=O)O | 98.6% (inactive) | 97.3 | 98.9 | 98.7% (inactive) | 95.6 | 100 | 100% (inactive) | 95.4% (inactive) | 97.8% (inactive) | 96.5 | 98.7
5 | CC(=O)Oc1oc(-c2ccccc2)nc1C=Nc1ccc(N(C)C)cc1 | 100% (inactive) | 100 | 99.2 | 95% (inactive) | 91 | 98.3 | 95.7% (inactive) | 97% (inactive) | 92.6% (inactive) | 91.5 | 92.3
6 | COc1ccc(NC(=S)NCCCCCC(=O)C[N+](=O)[O-])cc1 | 96% (inactive) | 96.4 | 96.1 | 90.2% (inactive) | 91.2 | 89.7 | 98.3% (inactive) | 98.7% (inactive) | 99.7% (inactive) | 101 | 97.3
7 | Cc1cccc(NC(=O)c2nc(S(=O)(=O)Cc3ccccc3)ncc2Cl)c1 | 93.1% (inactive) | 92.7 | 91.4 | 136% (inactive) | 128 | 137 | 108% (inactive) | 116% (inactive) | 93.1% (inactive) | 88.7 | 90.4
8 | CCOC(=O)CNc1c(-c2ccc(O)cc2)nc2ccc(Cl)cn12 | 101% (inactive) | 99.8 | 101 | 96.5% (inactive) | 95 | 97.5 | 102% (inactive) | 95.4% (inactive) | 96.4% (inactive) | 96.4 | 95.6
9 | NNC(=O)c1ccc(COc2ccc3ccccc3c2)cc1 | 98% (inactive) | 96.1 | 95.7 | 101% (inactive) | 101 | 102 | 99% (inactive) | 94.9% (inactive) | 93% (inactive) | 93.8 | 91.9
10 | COc1ccc(CNC(=O)c2nc(S(=O)(=O)Cc3ccccc3)ncc2Cl)cc1 | 102% (inactive) | 104 | 101 | 107% (inactive) | 107 | 108 | 116% (inactive) | 103% (inactive) | 106% (inactive) | 106 | 105
11 | Cc1ccc(C(=O)Sc2cccccc2=O)cc1 | 101% (inactive) | 99.4 | 99 | 313% (active) | 281 | 315 | 132% (inactive) | 104% (inactive) | 90.9% (inactive) | 93.7 | 84.8
12 | COc1ccc(NC(=O)Nc2ccon2)c(OC)c1 | 101% (inactive) | 102 | 99.5 | 95.7% (inactive) | 94.2 | 95.2 | 99% (inactive) | 106% (inactive) | 103% (inactive) | 99.2 | 101
13 | Oc1ccc(/C=N/Nc2nc(-c3cccnc3)nc3ccccc23)c(O)c1 | 93.5% (inactive) | 95.3 | 94.6 | 83.8% (inactive) | 84.2 | 82.7 | 101% (inactive) | 101% (inactive) | 106% (inactive) | 108 | 105
14 | CC(=O)Nc1ccc(S(=O)(=O)NC(CC(=O)NCCC2=CCCCC2)C(C)C)cc1 (stereo not drawn) | 99.8% (inactive) | 99.4 | 101 | 99.2% (inactive) | 99.2 | 96.1 | 102% (inactive) | 101% (inactive) | 101% (inactive) | 101 | 101
15 | CC(=O)OCC(=O)[C@@]1(O)CC[C@H]2[C@@H]3CCC4=CC(=O)CC[C@]4(C)[C@H]3C(=O)C[C@@]21C | 102% (inactive) | 100 | 103 | 101% (inactive) | 102 | 102 | 100% (inactive) | 100% (inactive) | 97.8% (inactive) | 96.5 | 97.7
16 | CCOc1ccc(-c2noc(-c3cccnc3)n2)cc1OC | 97.2% (inactive) | 97.1 | 96.4 | 99.2% (inactive) | 99.2 | 98.3 | 100% (inactive) | 95.6% (inactive) | 104% (inactive) | 103 | 98.5
17 | C=CCOc1ccc(C(=O)n2cc(C(=O)OC)c3ccccc32)cc1 | 95.6% (inactive) | 97.1 | 96.4 | 96.7% (inactive) | 99.2 | 96.1 | 96.2% (inactive) | 101% (inactive) | 101% (inactive) | 103 | 101

Row | Structure (SMILES) | GFP response vs DMSO [1] | GFP response vs DMSO [1, 6] [%] | GFP response vs DMSO [1, 7] [%] | GFP response relative to DMSO [2] | GFP response relative to DMSO [2, 8] [%] | GFP response relative to DMSO [2, 9] [%] | GFP response vs DMSO [3] | GFP response, % of DMSO [4] | GFP response, % of DMSO [5] | GFP response, % of DMSO [5, 6] [%] | GFP response, % of DMSO [5, 7] [%]
18 | CCOC(=O)c1ccc(NC(=O)CCc2nc(-c3ccc(C)cc3)no2)cc1 | 101% (inactive) | 102 | 100 | 98.2% (inactive) | 99.1 | 98.4 | 107% (inactive) | 100% (inactive) | 91.5% (inactive) | 90.2 | 93.2
19 | CSc1ccc(/C=C/C(=O)c2ccc(NC(=O)C(C)C)cc2)cc1 | 98.8% (inactive) | 97.5 | 99.1 | 107% (inactive) | 103 | 111 | 100% (inactive) | 93.5% (inactive) | 92.6% (inactive) | 93.2 | 90.2
20 | CCc1nnc(NC(=O)c2ccc(S(=O)(=O)N(C)Cc3ccccc3)cc2)o1 | 99% (inactive) | 99.5 | 98.5 | 103% (inactive) | 106 | 103 | 104% (inactive) | 103% (inactive) | 103% (inactive) | 99.7 | 105
21 | FC(F)(F)c1cc(-c2cccs2)nc2cc(-c3cccs3)nn12 | 103% (inactive) | 102 | 102 | 97% (inactive) | 97.5 | 97.3 | 103% (inactive) | 95.1% (inactive) | 93% (inactive) | 92 | 94.4
22 | CC(C)n1c(=S)[nH]c2c1c(=O)[nH]c(=O)n2C | 98.8% (inactive) | 97.3 | 99.8 | 99.8% (inactive) | 102 | 101 | 100% (inactive) | 104% (inactive) | 100% (inactive) | 99.7 | 102
23 | O=C(NC(=S)NNC(=O)c1ccc(Cl)cc1Cl)c1cccnc1 | 102% (inactive) | 103 | 102 | 97.3% (inactive) | 96.6 | 98.2 | 101% (inactive) | 104% (inactive) | 98.4% (inactive) | 100 | 96.7
24 | CC1CN(c2nc3ccccn3c(=O)c2/C=C(\C#N)C(=O)N2CCOCC2)CC(C)O1 (stereo not drawn) | 98.5% (inactive) | 99.3 | 98.4 | 102% (inactive) | 97.5 | 104 | 101% (inactive) | 95% (inactive) | 100% (inactive) | 99.3 | 102
25 | CCN1C(=O)/C(=C\C(=O)c2cccs2)c2cc(Br)ccc21 | 97.6% (inactive) | 96.7 | 97.2 | 144% (inactive) | 128 | 140 | 104% (inactive) | 94.5% (inactive) | 99.3% (inactive) | 104 | 92.1
26 | Oc1cccc(/C=N/c2c(-c3ccco3)nc3ccccn23)c1 | 96.6% (inactive) | 96.2 | 96.9 | 96.5% (inactive) | 97.9 | 94.6 | 97.5% (inactive) | 97.1% (inactive) | 96.4% (inactive) | 98.3 | 94.5
27 | CCOc1ccccc1NC1=C(Cl)C(=O)N(Cc2ccccc2)C1=O | 103% (inactive) | 102 | 104 | 96.2% (inactive) | 97.2 | 97.2 | 104% (inactive) | 98.5% (inactive) | 99.1% (inactive) | 99.7 | 98.7
28 | COc1cc(-c2noc(-c3cccc(Cl)c3)n2)cc(OC)c1OC | 96.2% (inactive) | 97 | 95.8 | 90.6% (inactive) | 88.2 | 91.3 | 103% (inactive) | 99.5% (inactive) | 101% (inactive) | 101 | 103
29 | CS(=O)(=O)N1CCc2cc(C(=O)Nc3ccc(COCC(F)(F)F)cc3)ccc21 | 102% (inactive) | 104 | 103 | 92.6% (inactive) | 97.2 | 93.1 | 100% (inactive) | 96.1% (inactive) | 110% (inactive) | 108 | 111
30 | COc1ccc(/C=N/Nc2nc(-c3cccnc3)nc3ccccc23)c(OC)c1 | 98% (inactive) | 97.6 | 98.2 | 96.7% (inactive) | 94.4 | 98.3 | 111% (inactive) | 96.8% (inactive) | 108% (inactive) | 112 | 107
31 | CN(C)S(=O)(=O)c1cc(NC(=O)CN2CCOCC2)ccc1Cl | 97.6% (inactive) | 97.3 | 97.7 | 95.3% (inactive) | 99 | 96.4 | 97.2% (inactive) | 97.3% (inactive) | 100% (inactive) | 99.3 | 102
32 | Cc1ccccc1C(=O)Nc1cccc(N)c1 | 99% (inactive) | 98.6 | 98.6 | 93.1% (inactive) | 94.2 | 94.1 | 101% (inactive) | 105% (inactive) | 97.3% (inactive) | 95.6 | 96.8
33 | O=C(COC(=O)c1n[nH]c2ccccc12)c1cc(F)ccc1F | 99.5% (inactive) | 99 | 101 | 97.4% (inactive) | 98.7 | 98.3 | 97.8% (inactive) | 97.6% (inactive) | 97.8% (inactive) | 96.5 | 99.8
